Activity calls are given as the source filed them. The calls are words filed in the database; no cut-off is given here.
Experiments:
[1] = target: T1, Nicotinic acetylcholine receptor alpha4/beta2/alpha5 (Homo sapiens) (UniProt P17787+P43681+P30532); test: Agonist activity at human alpha4beta2alpha5 nACHR expressed in HEK-tsA201 cells by fluorometric analysis; type: cell-based
[2] = target: T1, Nicotinic acetylcholine receptor alpha4/beta2/alpha5 (Homo sapiens); test: Positive allosteric modulation of human alpha4beta2alpha5 nACHR expressed in HEK-tsA201 cells assessed as potentiation of nicotine-induced current at 1 uM preincubated for 15 mins followed by nicotine-treatment by fluorometric analysis; type: cell-based
Method in brief: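 In human α4β2α5 AChR HEK tsA201 cells (200,000/well, 20 h at 29 °C before testing), compound was added 15 min before nicotine. Potentiation of the nicotine response was read by membrane-potential fluorescence on a FLEXstation, with 3–4 wells averaged per point.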

[3] = target: Nicotinic acetylcholine receptor alpha3/beta2/alpha5 (Homo sapiens) (UniProt P17787+P32297+P30532); test: Positive allosteric modulation of human alpha3beta2alpha5 nACHR expressed in HEK-tsA201 cells assessed as potentiation of nicotine-induced current preincubated for 15 mins followed by nicotine-treatment by fluorometric analysis; type: cell-based
Method in brief: (§1)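 Human AChR subtypes were stably expressed in HEK tsA201 cells grown in DMEM with 10% FBS at 37 °C. Plating was 150,000/well for lines without α5 and 200,000/well for α5 lines, on poly-D-lysine plates. β2-containing lines were incubated 20 h at 29 °C before testing. Serial dilutions of compound were added 15 min before nicotine. Membrane-potential fluorescence was read on a FLEXstation, with 3–4 wells per point and a Hill equation fit.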

[4] = target: Neuronal acetylcholine receptor; alpha3/beta2 (Homo sapiens) (UniProt P17787+P32297); test: Positive allosteric modulation of human alpha3beta2 nACHR expressed in HEK-tsA201 cells assessed as potentiation of nicotine-induced current preincubated for 15 mins followed by nicotine-treatment by fluorometric analysis; type: cell-based; method in brief: as §1
[5] = target: Nicotinic acetylcholine receptor alpha3/beta4/alpha5 (Homo sapiens) (UniProt P30926+P32297+P30532); test: Positive allosteric modulation of human alpha3beta4alpha5 nACHR expressed in HEK-tsA201 cells assessed as potentiation of nicotine-induced current preincubated for 15 mins followed by nicotine-treatment by fluorometric analysis; type: cell-based; method in brief: as §1
[6] = target: Neuronal acetylcholine receptor; alpha3/beta4 (Homo sapiens) (UniProt P30926+P32297); test: Positive allosteric modulation of human alpha3beta4 nACHR expressed in HEK-tsA201 cells assessed as potentiation of nicotine-induced current preincubated for 15 mins followed by nicotine-treatment by fluorometric analysis; type: cell-based; method in brief: as §1
[7] = target: Nicotinic acetylcholine receptor alpha4/beta2/alpha5 (Homo sapiens, UniProt P17787+P30532+P43681); test: Positive allosteric modulation of human alpha4beta2alpha5 nACHR expressed in HEK-tsA201 cells assessed as potentiation of nicotine-induced current preincubated for 15 mins followed by nicotine-treatment by fluorometric analysis; type: cell-based; method in brief: as §1
[8] = target: T2, Neuronal acetylcholine receptor; alpha4/beta2 (Homo sapiens, UniProt P17787+P43681); test: Positive allosteric modulation of alpha4beta2 nACHR (unknown origin); type: protein-complex assay
[9] = target: T2, Neuronal acetylcholine receptor; alpha4/beta2; test: Positive allosteric modulation of human alpha4beta2 nACHR expressed in HEK-tsA201 cells assessed as potentiation of nicotine-induced current preincubated for 15 mins followed by nicotine-treatment by fluorometric analysis; type: cell-based; method in brief: as §1
[10] = target: T1, Nicotinic acetylcholine receptor alpha4/beta2/alpha5 (Homo sapiens); test: Positive allosteric modulation of human alpha4beta2alpha5 nACHR expressed in HEK-tsA201 cells assessed as potentiation of nicotine-induced current preincubated for 15 mins followed by nicotine-treatment by fluorometric analysis relative to NS9283; type: cell-based; method in brief: as §1
Mus musculus [11] = test: Oral bioavailability in mouse at 2 mg/kg; type: ADME, organism-based; details: in vivo
Method in brief: (§2)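 Mouse pharmacokinetics. Each compound was dosed 1 mg/kg IV and 2 mg/kg PO. From these the following were derived: clearance, half-life, PO AUC, PO Cmax, volume of distribution and oral bioavailability (F%).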

[12] = Cmax in mouse at 2 mg/kg, po; type: ADME, organism-based; design: dose 2 mg/kg, route oral; details: in vivo; method in brief: as §2
Mus musculus [13] = test: Volume of distribution in mouse at 1 mg/kg, iv and 2 mg/kg, po; type: ADME, organism-based; details: in vivo; method in brief: as §2
Mus musculus [14] = test: AUC in mouse at 2 mg/kg, po; type: ADME, organism-based, Plasma; design: dose 2 mg/kg, route oral; details: in vivo; method in brief: as §2
[15] = Half life in mouse at 1 mg/kg, iv and 2 mg/kg, po; type: ADME, organism-based; details: in vivo; method in brief: as §2
[16] = Drug uptake in mouse brain at 10 mg/kg, ip after 2 hrs; type: ADME, organism-based; design: dose 10 mg/kg, route intraperitoneal; details: read-out: Drug uptake
Method in brief: (§3)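 Mice were given 10 mg/kg by intraperitoneal injection. Plasma and brain drug levels were measured 2 h after dosing.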

[17] = Plasma concentration in mouse at 10 mg/kg, ip after 2 hrs; type: ADME, organism-based; design: dose 10 mg/kg, route intraperitoneal; method in brief: as §3

Chain of Nicotinic acetylcholine receptor alpha4/beta2/alpha5 (P17787 whole entry): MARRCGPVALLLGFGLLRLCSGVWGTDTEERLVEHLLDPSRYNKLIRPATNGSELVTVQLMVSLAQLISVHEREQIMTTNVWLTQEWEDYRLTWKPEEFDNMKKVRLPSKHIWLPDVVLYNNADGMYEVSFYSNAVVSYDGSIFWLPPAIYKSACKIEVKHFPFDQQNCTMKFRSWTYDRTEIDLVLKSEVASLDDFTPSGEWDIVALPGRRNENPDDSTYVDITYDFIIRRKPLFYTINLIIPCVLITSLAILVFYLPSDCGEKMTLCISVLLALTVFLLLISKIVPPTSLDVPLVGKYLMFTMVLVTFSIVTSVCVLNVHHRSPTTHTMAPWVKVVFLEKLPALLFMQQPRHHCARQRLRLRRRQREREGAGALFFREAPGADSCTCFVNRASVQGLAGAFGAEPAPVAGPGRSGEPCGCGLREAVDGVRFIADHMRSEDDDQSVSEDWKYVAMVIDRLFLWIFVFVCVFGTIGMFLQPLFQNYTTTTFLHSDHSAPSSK
Chain of Nicotinic acetylcholine receptor alpha4/beta2/alpha5 (P43681 whole entry): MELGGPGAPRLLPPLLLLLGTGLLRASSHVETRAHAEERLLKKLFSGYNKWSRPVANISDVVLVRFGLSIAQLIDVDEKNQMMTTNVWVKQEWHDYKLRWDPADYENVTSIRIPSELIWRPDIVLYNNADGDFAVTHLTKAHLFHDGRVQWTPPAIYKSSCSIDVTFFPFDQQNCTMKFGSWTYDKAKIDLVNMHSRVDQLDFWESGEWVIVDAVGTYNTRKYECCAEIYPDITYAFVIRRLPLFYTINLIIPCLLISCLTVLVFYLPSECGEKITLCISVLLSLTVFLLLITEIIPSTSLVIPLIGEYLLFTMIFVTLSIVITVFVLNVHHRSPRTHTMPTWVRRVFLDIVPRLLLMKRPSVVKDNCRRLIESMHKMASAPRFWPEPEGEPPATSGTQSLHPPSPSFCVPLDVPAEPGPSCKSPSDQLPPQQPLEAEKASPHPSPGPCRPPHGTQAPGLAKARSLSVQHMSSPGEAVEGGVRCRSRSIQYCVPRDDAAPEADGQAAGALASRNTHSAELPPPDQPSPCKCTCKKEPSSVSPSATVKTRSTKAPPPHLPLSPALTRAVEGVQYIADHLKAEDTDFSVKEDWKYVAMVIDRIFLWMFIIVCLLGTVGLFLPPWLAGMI
Chain of Nicotinic acetylcholine receptor alpha4/beta2/alpha5 (P30532 whole entry): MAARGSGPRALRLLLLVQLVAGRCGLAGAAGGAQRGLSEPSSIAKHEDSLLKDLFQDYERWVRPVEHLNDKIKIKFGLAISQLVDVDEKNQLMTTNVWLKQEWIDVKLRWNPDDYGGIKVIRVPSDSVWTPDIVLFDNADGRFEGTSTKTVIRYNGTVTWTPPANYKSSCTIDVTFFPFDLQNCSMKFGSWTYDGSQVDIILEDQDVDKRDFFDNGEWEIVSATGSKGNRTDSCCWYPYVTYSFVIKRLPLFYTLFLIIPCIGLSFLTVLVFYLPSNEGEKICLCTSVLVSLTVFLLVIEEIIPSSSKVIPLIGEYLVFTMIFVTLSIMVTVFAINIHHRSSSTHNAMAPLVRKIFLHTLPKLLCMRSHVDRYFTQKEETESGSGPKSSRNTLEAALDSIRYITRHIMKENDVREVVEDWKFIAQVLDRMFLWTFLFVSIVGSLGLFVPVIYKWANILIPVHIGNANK
T2 sequence (P17787 whole entry): as the sequence (P17787 whole entry) above
T2 sequence (P43681 whole entry): as the sequence (P43681 whole entry) above

SMILES | Activity [1] | Activity [2] | further results
NC(=O)c1cccc(-n2nnc(-c3cccnc3)n2)c1 | inactive | inactive | –
N#Cc1cccc(-c2nc(-c3cccnc3)no2)c1 | inactive | > 50% | Activity [3]: inactive; Activity [4]: inactive; Activity [5]: inactive; Activity [6]: inactive; EC50 [7]: 0.79 µM; EC50 [8]: 0.99 µM; Activity [9]: Active
Brc1cccc(-n2nnc(-c3cccnc3)n2)c1 | inactive | inactive | –
Fc1ccc(-n2nnc(-c3cccnc3)n2)c(F)c1 | inactive | inactive | –
N#Cc1cccc(-n2nnc(-c3ccccn3)n2)c1 | inactive | inactive | –
Clc1ccccc1-c1nc(-c2cccnc2)no1 | inactive | inactive | –
N#Cc1cccc(-n2cc(-c3cccnc3)cn2)c1 | inactive | inactive | –
N#Cc1cccc(-n2cnc(-c3cccnc3)n2)c1 | inactive | inactive | –
Fc1cccc(-c2nc(-c3cccnc3)no2)c1 | inactive | inactive | –
N#Cc1cccc(-n2nnc(-c3ccncc3)n2)c1 | inactive | inactive | –
Fc1cccc(-c2nc(-c3cccnc3)no2)c1F | inactive | inactive | –
N#Cc1cccc(-c2nnc(-c3cccnc3)[nH]2)c1 | inactive | inactive | –
N#Cc1cccc(-n2cnc(-c3cccnc3)c2)c1 | inactive | inactive | –
Fc1ccc(-c2nc(-c3cccnc3)no2)cc1F | inactive | > 50% | Emax [10]: 1.2; EC50 [7]: 1.3 µM
N#Cc1cccc(-n2ccc(-c3cccnc3)n2)c1 | inactive | inactive | –
Clc1ccc(-c2nc(-c3cccnc3)no2)cc1 | inactive | inactive | –
N#Cc1cccc(-n2nnc(-c3cncc(Cl)c3)n2)c1 | inactive | inactive | –
Cc1ccc(-n2nnc(-c3cccnc3)n2)cc1C#N | inactive | inactive | –
O=[N+]([O-])c1cccc(-c2nc(-c3cccnc3)no2)c1 | inactive | > 50% | Emax [10]: 1.2; EC50 [7]: 0.69 µM
N#Cc1ccc(-n2nnc(-c3cccnc3)n2)cc1 | inactive | > 50% | Emax [10]: 0.96; EC50 [7]: 2.2 µM
N#Cc1cccc(-c2cn(-c3cccnc3)nn2)c1 | inactive | inactive | –
N#Cc1cccc(-n2nnc(-c3ccc(Cl)nc3)n2)c1 | inactive | inactive | –
FC(F)(F)Oc1cccc(-c2nc(-c3cccnc3)no2)c1 | inactive | inactive | –
N#Cc1cccc(-c2nc(-c3ccccc3)no2)c1 | inactive | inactive | –

SMILES | Activity [1] | Activity [2] | further results
N#Cc1cccc(-n2nnc(-c3cccnc3Cl)n2)c1 | inactive | inactive | –
N#Cc1cccc(-c2ncn(-c3cccnc3)n2)c1 | inactive | inactive | –
N#Cc1cccc(-n2nnc(-c3cccnc3)n2)c1 | inactive | > 50% | F (Mus musculus [11]): 100%; Cmax [12]: 4.1 µM; Vd (Mus musculus [13]): 2.7 L/kg; AUC (Mus musculus [14]): 21 µM·h; half-life [15]: 54 min; concentration at 2 h [16]: 4.4 µM; concentration at 2 h [17]: 11 µM; Activity [3]: inactive; Activity [4]: inactive; Activity [5]: inactive; Activity [6]: inactive; Emax [10]: 2.5; EC50 [7]: 2 µM; Activity [9]: Active
c1cncc(-c2noc(-c3cccnc3)n2)c1 | inactive | > 50% | Emax [10]: 0.98; EC50 [7]: 1 µM
C[n+]1cccc(-c2nnn(-c3cccc(C#N)c3)n2)c1 | inactive | inactive | –
N#Cc1cccc(-n2nnc(-c3ccccc3)n2)c1 | inactive | inactive | –
Clc1ccccc1-n1nnc(-c2cccnc2)n1 | inactive | inactive | –
FC(F)(F)c1cccc(-c2nc(-c3cccnc3)no2)c1 | inactive | inactive | –
N#Cc1cccc(-c2cn(-c3cccnc3)cn2)c1 | inactive | inactive | –
N#Cc1cccc(-c2ccn(-c3cccnc3)n2)c1 | inactive | inactive | –
N#Cc1cccc(-n2cc(-c3cccnc3)nn2)c1 | inactive | inactive | –
N#Cc1cccc(-c2nc(-c3ccncc3)no2)c1 | inactive | inactive | –
COc1cc(OC)cc(-n2nnc(-c3cccnc3)n2)c1 | inactive | inactive | –
O=[N+]([O-])c1ccccc1-c1nc(-c2cccnc2)no1 | inactive | inactive | –
N#Cc1cccc(-n2nnc(-c3cnccc3Cl)n2)c1 | inactive | inactive | –
c1cncc(-c2nnn(-c3cccnc3)n2)c1 | inactive | > 50% | Emax [10]: 1.9; EC50 [7]: 0.7 µM
Clc1cc(Cl)cc(-n2nnc(-c3cccnc3)n2)c1 | inactive | inactive | –
O=[N+]([O-])c1ccc(-c2nc(-c3cccnc3)no2)cc1 | inactive | > 50% | Emax [10]: 0.81; EC50 [7]: 1.7 µM
N#Cc1cccc(-c2nc(-c3ccccn3)no2)c1 | inactive | inactive | –
c1ccc(-c2nc(-c3cccnc3)no2)cc1 | inactive | inactive | –
COc1ccc(OC)c(-n2nnc(-c3cccnc3)n2)c1 | inactive | inactive | –
C[n+]1cccc(-c2noc(-c3cccc(C#N)c3)n2)c1 | inactive | inactive | –
COc1cccc(-c2nc(-c3cccnc3)no2)c1 | inactive | inactive | –

Source: ChEMBL document CHEMBL3102781, “Synthesis and activity of substituted heteroaromatics as positive allosteric modulators for α4β2α5 nicotinic acetylcholine receptors” (Bioorg Med Chem Lett, 2014)
